We go through 26 molecules from ChEMBL document CHEMBL3593234, “Lanostane Triterpenes from the Tibetan Medicinal Mushroom Ganoderma leucocontextum and Their Inhibitory Effects on HMG-CoA Reductase and α-Glucosidase” (J Nat Prod, 2015).

In assay [1] the target is T1, 3-hydroxy-3-methylglutaryl-coenzyme A reductase (Sus scrofa, UniProt Q1W675).
T1 sequence (Q1W675 whole entry): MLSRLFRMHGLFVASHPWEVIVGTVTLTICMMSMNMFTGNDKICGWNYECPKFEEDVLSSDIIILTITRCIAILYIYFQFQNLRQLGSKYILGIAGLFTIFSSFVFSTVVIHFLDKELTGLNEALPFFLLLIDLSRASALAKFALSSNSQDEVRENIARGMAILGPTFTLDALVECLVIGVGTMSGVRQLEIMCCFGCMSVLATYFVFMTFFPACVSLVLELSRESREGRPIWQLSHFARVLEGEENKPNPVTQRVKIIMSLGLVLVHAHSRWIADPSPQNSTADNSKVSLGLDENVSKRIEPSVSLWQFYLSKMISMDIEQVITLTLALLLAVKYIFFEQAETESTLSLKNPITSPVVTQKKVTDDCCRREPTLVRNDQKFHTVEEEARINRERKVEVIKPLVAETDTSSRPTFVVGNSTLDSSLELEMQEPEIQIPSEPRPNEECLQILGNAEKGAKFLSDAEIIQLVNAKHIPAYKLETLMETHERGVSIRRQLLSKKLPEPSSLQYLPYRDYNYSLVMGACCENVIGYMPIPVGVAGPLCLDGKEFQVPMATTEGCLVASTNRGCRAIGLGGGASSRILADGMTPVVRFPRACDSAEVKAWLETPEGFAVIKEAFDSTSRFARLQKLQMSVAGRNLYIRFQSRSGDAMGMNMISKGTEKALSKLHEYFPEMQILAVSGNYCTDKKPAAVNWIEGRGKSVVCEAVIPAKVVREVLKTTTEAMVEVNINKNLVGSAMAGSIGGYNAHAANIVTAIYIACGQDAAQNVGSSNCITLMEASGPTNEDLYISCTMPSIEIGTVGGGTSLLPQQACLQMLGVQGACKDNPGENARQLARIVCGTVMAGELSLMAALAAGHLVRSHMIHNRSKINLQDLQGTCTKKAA
The experiment in a line: Inhibition of pig liver microsomes HMG-CoA reductase incubated for 5 mins in using HMG-CoA and NADPH by colorimetric method. Put shortly:
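Pig liver microsomal HMG-CoA reductase at about 4 U/mL final, with compound at 2.5–80 μM final and 200 μM HMG-CoA. Buffer was 0.1 mol/L potassium phosphate pH 7.0 with EDTA, dithiothreitol and BSA. After 5 min at 37 °C, 100 μM NADPH was added for 15 min at 37 °C. Absorbance was read at 340 nm, with percent inhibition from blank-corrected OD.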

The nature of assay [2]: Inhibition of Baker's yeast alpha-glucosidase. Also noted: species or system Saccharomyces cerevisiae. Put shortly: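 Baker's yeast α-glucosidase assay read by absorbance at 405 nm. Control wells got phosphate buffer instead of compound, and blanks got buffer instead of enzyme. Percent inhibition was calculated from blank-corrected OD of test versus control wells.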
The test system of another assay is K562. The experiment in a line: Cytotoxicity against human K562 cells by MTT method. The class given is functional, cell-based.
Another assay relates to PC-3. Description: Cytotoxicity against human PC3 cells by MTT method. The class given is functional, cell-based.

Consider `C/C(=C\CC[C@@H](C)[C@H]1CC[C@@]2(C)C3=C(C(=O)C[C@]12C)[C@@]1(C)CCC(=O)[C@@](C)(CO)[C@@H]1C[C@@H]3O)C(=O)O`, for which the half-inhibitory concentration (IC50) was 17.1 µM in assay [1]; over 50 µM in assay [2]; 17.8 µM in the assay on K562 (Homo sapiens, K562); over 200 µM in the assay with PC-3 (Homo sapiens, PC-3).
In the same order, the values of `C/C(=C\CC[C@@H](C)[C@H]1CC[C@@]2(C)C3=C(C(=O)[C@H](O)[C@]12C)[C@@]1(C)CCC(=O)[C@@](C)(CO)[C@@H]1C[C@@H]3O)C(=O)O` are 66.9 µM, over 50 µM, 19.7 µM and over 200 µM.
In the case of `CC(=O)O[C@H]1C(=O)C2=C([C@@H](O)C[C@H]3[C@](C)(CO)C(=O)CC[C@]23C)[C@]2(C)CC[C@H]([C@H](C)CC/C=C(\C)C(=O)O)[C@@]12C`, the concentration for half-maximal inhibition (IC50) in assay [1] was 26.6 µM; in assay [2], over 50 µM; in the assay with K562 (Homo sapiens, K562), over 200 µM; in the assay on PC-3 (Homo sapiens, PC-3) it was over 200 µM.
With `CC(=O)O[C@H]1C(=O)C2=C([C@@H](O)C[C@H]3[C@](C)(CO)C(=O)CC[C@]23C)[C@]2(C)C(=O)C[C@H]([C@H](C)CC/C=C(\C)C(=O)O)[C@@]12C`, the half-maximal inhibitory concentration (IC50) is 97.5 µM in assay [1]; over 50 µM in assay [2]; 147 µM in the assay on K562 (Homo sapiens, K562); 88.3 µM in the assay with PC-3 (Homo sapiens, PC-3).
For `C/C(=C\CC[C@@H](C)[C@H]1CC(=O)[C@@]2(C)C3=C(C(=O)[C@H](O)[C@]12C)[C@@]1(C)CCC(=O)[C@@](C)(CO)[C@@H]1C[C@@H]3O)C(=O)O`, in that order: over 100 µM, 12.7 µM, over 200 µM and over 200 µM.
Turning to `CC(=O)O[C@H]1C(=O)C2=C(C(=O)C[C@H]3[C@](C)(CO)C(=O)CC[C@]23C)[C@]2(C)C(=O)C[C@H]([C@H](C)CC/C=C(\C)C(=O)O)[C@@]12C`, the IC50 was 20.5 µM in assay [1]; over 50 µM in assay [2]; 18.2 µM with K562 (Homo sapiens, K562); over 200 µM in the assay with PC-3 (Homo sapiens, PC-3).
With `C[C@H](CCC=C(CO)CO)[C@H]1CC[C@@]2(C)C3=C(C(=O)C[C@]12C)[C@@]1(C)CCC(=O)C(C)(C)[C@@H]1C[C@@H]3O`, the 50% inhibitory concentration (IC50) is over 100 µM in assay [1]; over 50 µM in assay [2]; 11.4 µM with K562 (Homo sapiens, K562); 132 µM in the assay on PC-3 (Homo sapiens, PC-3).
In the same order, the values of `C[C@H](CCC=C(CO)CO)[C@H]1CC[C@@]2(C)C3=C(C(=O)C[C@]12C)[C@@]1(C)CCC(=O)C(C)(C)[C@@H]1CC3=O` are 32.9 µM, over 50 µM, 115 µM and 24.2 µM.
Turning to `C[C@H](CCC=C(CO)CO)[C@H]1C[C@@H](O)[C@@]2(C)C3=C(C(=O)C[C@]12C)[C@@]1(C)CCC(=O)C(C)(C)[C@@H]1CC3`, the IC50 in assay [1] was over 100 µM; in assay [2], over 50 µM; with K562 (Homo sapiens, K562), over 200 µM; in the assay with PC-3 (Homo sapiens, PC-3) it was over 200 µM.
Turning to `CC(=O)O[C@H]1C(=O)C2=C([C@@H](O)C[C@H]3[C@](C)(COC(=O)C[C@@](C)(O)CC(=O)O)C(=O)CC[C@]23C)[C@]2(C)C(=O)C[C@H]([C@H](C)CC/C=C(\C)C(=O)O)[C@@]12C`, the IC50 in assay [1] is 26.4 µM; in assay [2], over 50 µM; in the assay on K562 (Homo sapiens, K562), 12.3 µM; in the assay with PC-3 (Homo sapiens, PC-3), 110 µM.
Turning to `C/C(=C\CC[C@@H](C)[C@H]1CC(=O)[C@@]2(C)C3=C(C(=O)[C@H](O)[C@]12C)[C@@]1(C)CCC(=O)[C@@](C)(COC(=O)C[C@@](C)(O)CC(=O)O)[C@@H]1CC3=O)C(=O)O`, the concentration for half-maximal inhibition (IC50) in assay [1] is 10.7 µM; in assay [2], over 50 µM; with K562 (Homo sapiens, K562) it was 22.6 µM; with PC-3 (Homo sapiens, PC-3) it was over 200 µM.
As for `C/C(=C\CC[C@@H](C)[C@H]1CC(=O)[C@@]2(C)C3=C(C(=O)C[C@]12C)[C@@]1(C)CCC(=O)[C@@](C)(COC(=O)C[C@@](C)(O)CC(=O)O)[C@@H]1CC3=O)C(=O)O`, the IC50 in assay [1] was 13.3 µM; in assay [2] it was over 50 µM; with K562 (Homo sapiens, K562), 14.4 µM; in the assay with PC-3 (Homo sapiens, PC-3) it was over 200 µM.
In the same order, the values of `C[C@H](CCC=C(CO)CO)[C@H]1CC[C@@]2(C)C3=C(CC[C@]12C)[C@@]1(C)CCC(=O)C(C)(C)[C@@H]1CC3=O` are 12.6 µM, over 50 µM, 41.6 µM and over 200 µM.
Regarding `C/C(=C/CC[C@@H](C)[C@H]1CC[C@@]2(C)C3=C(C(O)C[C@]12C)[C@@]1(C)CCC(=O)C(C)(C)[C@@H]1CC3=O)C(=O)O` (stereo partly specified), the IC50 in assay [1] was over 100 µM; in assay [2] it was over 50 µM; with K562 (Homo sapiens, K562), over 200 µM; in the assay on PC-3 (Homo sapiens, PC-3), over 200 µM.
Regarding `C[C@H](CCC=C(CO)CO)[C@H]1C[C@@H](O)[C@@]2(C)C3=CC[C@H]4C(C)(C)C(=O)CC[C@]4(C)C3=CC[C@]12C`, the IC50 was over 100 µM in assay [1]; over 50 µM in assay [2]; 76.6 µM in the assay with K562 (Homo sapiens, K562); 103 µM in the assay on PC-3 (Homo sapiens, PC-3).
On to `C/C(=C/CC[C@@H](C)[C@H]1CC[C@@]2(C)C3=C(CC[C@]12C)[C@@]1(C)CCC(=O)C(C)(C)[C@@H]1CC3=O)C(=O)O` (stereo in doubt; 18) [GANODERIC ACID DM], for which the half-inhibitory concentration (IC50) in assay [1] is 9.5 µM; in assay [2] it was over 50 µM; in the assay on K562 (k562) it was 18.8 µM; in the assay with PC-3 (Homo sapiens, PC-3) it was 81.6 µM.
As to `C/C(=C/CC[C@@H](C)[C@H]1CC[C@@]2(C)C3=C(CC[C@]12C)[C@@]1(C)CCC(=O)C(C)(C)[C@@H]1CC3=O)C(=O)O` (stereo in doubt; 21) [GANODERIC ACID DM], the half-maximal inhibitory concentration (IC50) stood at 56.1 µM in assay [1], 55.4 µM with K562 (k562) and 149 µM in the assay with PC-3 (pc-3).
In assay [2], `C[C@H]1O[C@H](O[C@H]2[C@H](O)[C@@H](O)[C@@H](O[C@H]3[C@H](O)[C@@H](O)C(O)O[C@@H]3CO)O[C@@H]2CO)[C@H](O)[C@@H](O)[C@@H]1N[C@H]1C=C(CO)[C@@H](O)[C@H](O)[C@H]1O` (stereo partly specified) [ACARBOSE] returned an IC50 of 273 µM.
Turning to `CC(C)c1c(C(=O)Nc2ccccc2)c(-c2ccccc2)c(-c2ccc(F)cc2)n1CC[C@@H](O)C[C@@H](O)CC(=O)O` [ATORVASTATIN], in assay [1], the IC50 turned out to be 32.1 µM.
With `COc1cccc2c1C(=O)c1c(O)c3c(c(O)c1C2=O)C[C@@](O)(C(=O)CO)C[C@@H]3O[C@H]1C[C@H](N)[C@H](O)[C@H](C)O1` [DOXORUBICIN], the IC50 in the assay on PC-3 (Homo sapiens, PC-3) came to 2 µM.
As for `C/C(=C/CC[C@@H](C)[C@H]1CC[C@@]2(C)C3=CC[C@H]4C(C)(C)C(=O)CC[C@]4(C)C3=CC[C@]12C)C(=O)O` [GANODERIC ACID S], the IC50 was 12.5 µM in assay [1]; over 50 µM in assay [2]; 65.2 µM with K562 (Homo sapiens, K562); 75.2 µM with PC-3 (Homo sapiens, PC-3).
Consider `C/C(=C\CC[C@@H](C)[C@H]1CC[C@@]2(C)C3=CC[C@H]4C(C)(C)[C@@H](O)CC[C@]4(C)C3=CC[C@]12C)C(=O)O` [GANODERIC ACID Y], for which the IC50 in assay [1] was 8.6 µM; in assay [2], over 50 µM; in the assay with K562 (Homo sapiens, K562), 17.5 µM; with PC-3 (Homo sapiens, PC-3) it was 180 µM.
In the same order, the values of `C[C@H](CCC=C(CO)CO)[C@H]1CC[C@@]2(C)C3=CC[C@H]4C(C)(C)C(=O)CC[C@]4(C)C3=CC[C@]12C` [GANODERIOL F] are over 100 µM, over 50 µM, 54.9 µM and 79.5 µM.
For `C[C@H](CC[C@H](O)[C@](C)(O)CO)[C@H]1CC[C@@]2(C)C3=CC[C@H]4C(C)(C)C(=O)CC[C@]4(C)C3=CC[C@]12C` [GANODERMANONTRIOL], the half-maximal inhibitory concentration (IC50) is 16.8 µM in assay [1]; over 50 µM in assay [2]; 80.9 µM in the assay on K562 (Homo sapiens, K562); 106 µM in the assay with PC-3 (Homo sapiens, PC-3).
For `C/C(=C\CC[C@@H](C)[C@H]1CC[C@@]2(C)C3=C(CC[C@]12C)[C@@]1(C)CCC(=O)C(C)(C)[C@@H]1CC3=O)CO` [GANODERONE A], the IC50 in assay [1] is over 100 µM; in assay [2], 13.7 µM; in the assay with K562 (Homo sapiens, K562), 27.7 µM; in the assay on PC-3 (Homo sapiens, PC-3), 28.5 µM.
`CC(=O)O[C@H]1C(=O)[C@@]2(C)[C@H]([C@H](OC(=O)c3ccccc3)[C@]3(O)C[C@H](OC(=O)[C@H](O)[C@@H](NC(=O)c4ccccc4)c4ccccc4)C(C)=C1C3(C)C)[C@]1(OC(C)=O)CO[C@@H]1C[C@@H]2O` [PACLITAXEL] had an IC50 in the assay with K562 (Homo sapiens, K562) of 0.9 µM.
